Tested on: HUVEC
Assay: In vitro morphogenesis assay on HUVEC plated on Matrigel, VEGF-stimulated
Assay type: cell-based, Human
Settings: 5 h incubation
Procedure, shortened: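 HUVEC (passages 2–10) were maintained at 37 °C, 5% CO2 in medium with 2% FBS and growth factors. 2.5×10^4 cells were seeded on pre-polymerized Matrigel and incubated for 5 h at 37 °C with or without test compound, under VEGF 10 ng mL−1 stimulation. Networks were imaged by phase contrast and scored as total branch length in pixels, with open ramifications counted as branches. Data were normalized to VEGF alone and given as mean±S.D. of 4–10 experiments, with a two-tailed paired Student's t test.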

## Ac-KQMYLELGYATIKWL-NH2 [Compound 14, Ac-Lys-Gln-Met-Tyr-Leu-Glu-Leu-Gly-Tyr-Ala-Thr-Ile-Lys-Trp-Leu-amide]
1 μM, VEGF 10 ng mL−1, length of branches, p>0.05
  VEGF-induced morphogenesis, % of VEGF alone: 82 %±21%

## cyclo[DKP-RGD] [Compound 1]
VEGF165 10 ng mL−1
  effect on new capillary network formation induced by VEGF165 (in words): markedly decreased
